Molecules are shown by their SMILES. In brackets after ≈: the same amount, converted by molar mass.

One data set concerns Mus musculus. Kind of data set: Induction of convulsion in intracerebroventricular dosed mouse. It is filed as organism-based. The following applies: in vivo, icv_or_intrathecal.
Data set [1] has as its system Pseudomonas aeruginosa. Kind of data set: Antipseudomonal activity against Pseudomonas aeruginosa class C AmpC(1d) beta-lactamase-induced clinical isolate FP1380 by CLSI method. In kind it is functional. The following applies: 24 h.
The test system of data set [2] is Pseudomonas aeruginosa. Kind of data set: Antipseudomonal activity against Pseudomonas aeruginosa clinical isolates by CLSI method. In kind it is functional.
For data set [3], the system named is Pseudomonas aeruginosa. Kind of data set: Antipseudomonal activity against Pseudomonas aeruginosa class A TEM beta-lactamase-induced clinical isolate FP2056 by CLSI method. In kind it is functional.
Data set [4] deals with Pseudomonas aeruginosa. In words: Outer-membrane permeability assessed as ratio of MIC for Pseudomonas aeruginosa in absence of DEAE-dextran to MIC for Pseudomonas aeruginosa in presence of DEAE-dextran. In kind it is functional. The method, boiled down:
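MIC per CLSI method, measured for each strain with and without the outer-membrane permeabilizer DEAE-dextran. Permeability index is the ratio of MIC without additive to MIC with additive.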

Where [5] appears, read: Pseudomonas aeruginosa, read-out: MIC50.

Take `Cn1c(N)c(CN)c[n+]1CC1=C(C(=O)[O-])N2C(=O)[C@@H](NC(=O)/C(=N\OC(C)(C)C(=O)O)c3nsc(N)n3)[C@H]2SC1`: the ED50 in the data set with Mus musculus came to 39.3 µg. In addition, the MIC against Pseudomonas aeruginosa [1] amounted to 8 mg/L (≈ 13.5 µM); with Pseudomonas aeruginosa [3], 0.5 mg/L (≈ 0.841 µM). Moreover, the MIC50 in the data set on Pseudomonas aeruginosa [2] (setting [5]) was found to be 0.5 mg/L (≈ 0.841 µM).

In the data set with Mus musculus, `CC(C)(O/N=C(\C(=O)N[C@@H]1C(=O)N2C(C(=O)[O-])=C(C[n+]3ccc(N)n3CCO)CS[C@H]12)c1nsc(N)n1)C(=O)O.Cl` came in with an ED50 of 46.9 µg. Besides, in the data set with Pseudomonas aeruginosa [4], the Ratio was 64. For the same compound, the MIC against Pseudomonas aeruginosa [1] was determined as 16 mg/L; against Pseudomonas aeruginosa [3] it was 1 mg/L. The MIC50 with Pseudomonas aeruginosa [2] (setting [5]) stood at 1 mg/L.

In turn, `Cn1c(N)c(NC(=O)CN)c[n+]1CC1=C(C(=O)[O-])N2C(=O)[C@@H](NC(=O)/C(=N\OC(C)(C)C(=O)O)c3nsc(N)n3)[C@H]2SC1` had an ED50 in the data set with Mus musculus greater than 200 µg. The MIC turned out to be 2 mg/L (≈ 3.14 µM) against Pseudomonas aeruginosa [1] and 0.5 mg/L (≈ 0.784 µM) with Pseudomonas aeruginosa [3]. In the data set with Pseudomonas aeruginosa [2] (setting [5]), the MIC50 came to 0.5 mg/L (≈ 0.784 µM).

In the data set with Mus musculus, `Cn1c(N)c(/C=C/CN)c[n+]1CC1=C(C(=O)[O-])N2C(=O)[C@@H](NC(=O)/C(=N\OC(C)(C)C(=O)O)c3nsc(N)n3)[C@H]2SC1` returned an ED50 of 122 µg. For the same compound, the MIC against Pseudomonas aeruginosa [1] was 2 mg/L (≈ 3.22 µM); against Pseudomonas aeruginosa [3] it was 1 mg/L (≈ 1.61 µM). Besides, the MIC50 in the data set on Pseudomonas aeruginosa [2] (setting [5]) amounted to 0.5 mg/L (≈ 0.806 µM).

As to `CO/N=C(/C(=O)N[C@@H]1C(=O)N2C(C(=O)[O-])=C(C[n+]3ccn4ncccc43)CS[C@H]12)c1nsc(N)n1`, in the data set with Mus musculus, the ED50 is 230 µg. For the same compound, the figures for the MIC in the data set with Pseudomonas aeruginosa [1] and with Pseudomonas aeruginosa [3] were 32 mg/L (≈ 62.1 µM) and 2 mg/L (≈ 3.88 µM), respectively. In addition, the MIC50 in the data set with Pseudomonas aeruginosa [2] (setting [5]) worked out at 2 mg/L (≈ 3.88 µM).

Turning to `CC(C)(O/N=C(\C(=O)N[C@@H]1C(=O)N2C(C(=O)[O-])=C(C[n+]3cccc(N)c3)CS[C@H]12)c1nsc(N)n1)C(=O)O`, the Ratio in the data set with Pseudomonas aeruginosa [4] is recorded as 32. Moreover, the MIC with Pseudomonas aeruginosa [1] amounted to 32 mg/L (≈ 56.9 µM); in the data set with Pseudomonas aeruginosa [3], 1 mg/L (≈ 1.78 µM). Also, the MIC50 in the data set on Pseudomonas aeruginosa [2] (setting [5]) amounted to 1 mg/L (≈ 1.78 µM).

For `CC(C)(O/N=C(\C(=O)N[C@@H]1C(=O)N2C(C(=O)[O-])=C(C[n+]3cccc(NC(=N)N)c3)CS[C@H]12)c1nsc(N)n1)C(=O)O`, the Ratio with Pseudomonas aeruginosa [4] was determined as 16. Further, the MIC with Pseudomonas aeruginosa [1] worked out at 8 mg/L (≈ 13.2 µM); against Pseudomonas aeruginosa [3], 1 mg/L (≈ 1.65 µM). Moreover, the MIC50 with Pseudomonas aeruginosa [2] (setting [5]) is 1 mg/L (≈ 1.65 µM).

As for `CC(C)(O/N=C(\C(=O)N[C@@H]1C(=O)N2C(C(=O)[O-])=C(C[n+]3ccc(CCN)cc3)CS[C@H]12)c1nsc(N)n1)C(=O)O`, in the data set with Pseudomonas aeruginosa [4], the Ratio was determined as 8. Besides, the values for the MIC against Pseudomonas aeruginosa [1] and in the data set on Pseudomonas aeruginosa [3] were 4 mg/L (≈ 6.77 µM) and 1 mg/L (≈ 1.69 µM), respectively. Moreover, the MIC50 in the data set with Pseudomonas aeruginosa [2] (setting [5]) turned out to be 1 mg/L (≈ 1.69 µM).

For `CC(C)(O/N=C(\C(=O)N[C@@H]1C(=O)N2C(C(=O)O)=C(C[n+]3ccc4n3CCN4)CS[C@H]12)c1nsc(N)n1)C(=O)O.O=S(=O)([O-])O`, the MIC in the data set on Pseudomonas aeruginosa [1] is 16 mg/L; in the data set on Pseudomonas aeruginosa [3], 1 mg/L. The MIC50 with Pseudomonas aeruginosa [2] (setting [5]) amounted to 1 mg/L.

Turning to `CC(C)(O/N=C(\C(=O)N[C@@H]1C(=O)N2C(C(=O)O)=C(C[n+]3ccc4n3CCCN4)CS[C@H]12)c1nsc(N)n1)C(=O)O.O=S(=O)([O-])O`, the MIC in the data set on Pseudomonas aeruginosa [1] came to 4 mg/L; against Pseudomonas aeruginosa [3], 1 mg/L. Besides, the MIC50 in the data set on Pseudomonas aeruginosa [2] (setting [5]) turned out to be 1 mg/L.

As for `Cn1c(N)c(CNC(=N)N)c[n+]1CC1=C(C(=O)[O-])N2C(=O)[C@@H](NC(=O)/C(=N\OC(C)(C)C(=O)O)c3nsc(N)n3)[C@H]2SC1`, the ED50 in the data set with Mus musculus is 4.69 µg. The MIC against Pseudomonas aeruginosa [1] was determined as 1 mg/L (≈ 1.57 µM); against Pseudomonas aeruginosa [3] it was 0.5 mg/L (≈ 0.785 µM). Moreover, the MIC50 with Pseudomonas aeruginosa [2] and in the data set on Pseudomonas aeruginosa [2] (setting [5]) was 0.5 mg/L (≈ 0.785 µM) throughout.

With `CC(C)(O/N=C(\C(=O)N[C@@H]1C(=O)N2C(C(=O)[O-])=C(C[n+]3ccccc3)CS[C@H]12)c1nsc(N)n1)C(=O)O`, the MIC in the data set with Pseudomonas aeruginosa [1] worked out at 32 mg/L (≈ 58.4 µM); against Pseudomonas aeruginosa [3] it was 1 mg/L (≈ 1.83 µM). Moreover, in the data set on Pseudomonas aeruginosa [2] (setting [5]), the MIC50 came out at 2 mg/L (≈ 3.65 µM).

In the case of `CC(C)(O/N=C(\C(=O)N[C@@H]1C(=O)N2C(C(=O)[O-])=C(C[n+]3ccc(N)n3CCCF)CS[C@H]12)c1nsc(N)n1)C(=O)O`, the MIC with Pseudomonas aeruginosa [1] came to 8 mg/L (≈ 13.1 µM); with Pseudomonas aeruginosa [3], 1 mg/L (≈ 1.63 µM). In addition, in the data set with Pseudomonas aeruginosa [2] (setting [5]), the MIC50 is 1 mg/L (≈ 1.63 µM).

As to `Cn1c(N)cc[n+]1CC1=C(C(=O)[O-])N2C(=O)[C@@H](NC(=O)/C(=N\OC(C)(C)C(=O)O)c3nsc(N)n3)[C@H]2SC1`, the MIC against Pseudomonas aeruginosa [1] was 32 mg/L (≈ 56.6 µM); against Pseudomonas aeruginosa [3], 1 mg/L (≈ 1.77 µM). Further, the MIC50 in the data set with Pseudomonas aeruginosa [2] (setting [5]) amounted to 1 mg/L (≈ 1.77 µM).

In the data set on Mus musculus, `CC(C)(O/N=C(\C(=O)N[C@@H]1C(=O)N2C(C(=O)[O-])=C(C[n+]3ccccc3)CS[C@H]12)c1csc(N)n1)C(=O)O` [CEFTAZIDIME] had an ED50 of 71 µg. The MIC in the data set on Pseudomonas aeruginosa [1] was 128 mg/L (≈ 234 µM); with Pseudomonas aeruginosa [3], 2 mg/L (≈ 3.66 µM). Besides, the MIC50 in the data set on Pseudomonas aeruginosa [2] (setting [5]) stood at 2 mg/L (≈ 3.66 µM).

Compound `Cn1c(N)c(NC(=O)NCCN)c[n+]1CC1=C(C(=O)O)N2C(=O)[C@@H](NC(=O)/C(=N\OC(C)(C)C(=O)[O-])c3nsc(N)n3)[C@H]2SC1` [CEFTOLOZANE] yielded an ED50 with Mus musculus of 428 µg. Moreover, the MIC was found to be 2 mg/L (≈ 3 µM) against Pseudomonas aeruginosa [1] and 0.5 mg/L (≈ 0.75 µM) with Pseudomonas aeruginosa [3]. Also, the MIC50 in the data set with Pseudomonas aeruginosa [2] (setting [5]) was found to be 0.5 mg/L (≈ 0.75 µM).

For orientation: MIC means the lowest concentration that inhibits growth of the organism. By MIC50 is commonly meant the lowest concentration that inhibits either 50% of growth or 50% of the strains tested, depending on the study.

These data come from ChEMBL document CHEMBL1139418, “Synthesis and SAR of novel parenteral anti-pseudomonal cephalosporins: discovery of FR264205” (Bioorg Med Chem Lett, 2008).
